Entries after “also recorded” stand apart in the source; their conditions may differ. Where a SMILES comes first, the peptide text is derived from it.
Tests used:
[1] = test system: cdk2 K178A; details: cited from earlier work
[2] = biological target: T1, cdk2/cyclin E complex (Homo sapiens, UniProt P24941); details: cited from earlier work
[3] = test system: cdk2 R126A; details: alanine mutation experiment; cited from earlier work
[4] = test system: RNA polymerase II (RNAPII) serine 5; details: by disrupting cdk2/cyclin E complex formation; cited from earlier work
[5] = test system: cdk2; details: cited from earlier work
[6] = test system: cdk2 Y180A; details: cited from earlier work
[7] = biological target: T1, cdk2/cyclin E complex; test: Phosphorylation of RNAPII CTD; type: biochemical
Summary of the method: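 C81 cell lysate was fractionated on Superose 6 size exclusion, and cdk2 fractions 28–32 were pooled with test peptide (0.01, 0.1, 1, 10 μM). Cyclin E was immunoprecipitated overnight at 4°C (1 μg antibody, ~100 ng active cdk2/cyclin E), captured on protein A/G beads and washed. Kinase reaction: 20 μl, 1 hr, 37°C, GST-CTD substrate, (γ-32P) ATP. Products run on 4–20% Tris-glycine gel, dried, 32P bands counted by phosphorimager.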

IC50 [7] | Molecule | Binding affinity to mutant [1] | Disruption of cdk2/cyclin E complex [2] | Effect of R126A mutation on peptide binding [3] | Inhibition of phosphorylation of serine 5 of RNAPII [4] | Interaction with cdk2 [5] | Binding affinity to mutant [6]
– | TAALS | dramatic reduction in their binding affinity | disrupts the cdk2/cyclin E complex; also recorded: succeeded in partially breaking the cdk2/cyclin E complex | does not participate significantly in the peptide binding; also recorded: does not affect the binding of peptide TAALS | inhibits the phosphorylation of serine 5 of RNA polymerase II (RNAPII) | interacts directly with cdk2 | dramatic reduction in their binding affinity
4.26 µM | CC(C)C[C@H](NC(=O)[C@H](C)NC(=O)[C@H](C)NC(=O)[C@@H](N)CC(C)C)C(=O)N[C@@H](CO)C(=O)O [LAALS] (H-LAALS-OH) | – | – | – | – | – | –
